Results from ChEMBL document CHEMBL4382192, “Discovery of a potent dual ALK and EGFR T790M inhibitor” (Eur J Med Chem, 2017).

Columns and labels:
[1] = molecular target: BDNF/NT-3 growth factors receptor (Homo sapiens) (UniProt Q16620); test: Binding affinity to wild-type human partial length TRKB (Q547 to G838 residues) expressed in mammalian expression system assessed as residual binding level at 1 uM by Kinomescan method relative to control
[2] = molecular target: Dual specificity mitogen-activated protein kinase kinase 4 (Homo sapiens) (UniProt P45985); test: Binding affinity to wild-type human partial length MEK4 (S84 to D399 residues) expressed in mammalian expression system assessed as residual binding level at 1 uM by Kinomescan method relative to control
[3] = molecular target: Atypical kinase COQ8A, mitochondrial (Homo sapiens) (UniProt Q8NI60); test: Binding affinity to wild-type human full length ADCK3 (M280 to Q647 residues) expressed in bacterial expression system assessed as residual binding level at 1 uM by Kinomescan method relative to control
[4] = molecular target: Dual serine/threonine and tyrosine protein kinase (Homo sapiens) (UniProt Q6XUX3); test: Binding affinity to wild-type human full length RIPK5 (M1 to T929 residues) expressed in mammalian expression system assessed as residual binding level at 1 uM by Kinomescan method relative to control
[5] = molecular target: MAP kinase-activated protein kinase 2 (Homo sapiens) (UniProt P49137); test: Binding affinity to wild-type human partial length MAPKAPK2 (V48 to D345 residues) expressed in bacterial expression system assessed as residual binding level at 1 uM by Kinomescan method relative to control
[6] = Clearance in mouse at 10 mg/kg, po; assay type: ADME, organism-based; conditions: in vivo
[7] = molecular target: Atypical kinase COQ8B, mitochondrial (Homo sapiens) (UniProt Q96D53); test: Binding affinity to wild-type human full length ADCK4 (M1 to S544 residues) expressed in bacterial expression system assessed as residual binding level at 1 uM by Kinomescan method relative to control
[8] = molecular target: 5'-AMP-activated protein kinase catalytic subunit alpha-2 (Homo sapiens) (UniProt P54646); test: Binding affinity to wild-type human partial length AMPK alpha2 (M1 to E306 residues) expressed in bacterial expression system assessed as residual binding level at 1 uM by Kinomescan method relative to control
[9] = Volume of distribution at steady state in mouse at 2 mg/kg, iv; assay type: ADME, organism-based; conditions: in vivo, read-out: Vdss
[10] = Inhibition of EGFR/ALK L1152R mutant in human DFCI076 cells assessed as reduction in cell viability after 72 hrs by MTS assay; assay type: cell-based
[11] = molecular target: Serine/threonine-protein kinase 25 (Homo sapiens) (UniProt O00506); test: Binding affinity to wild-type human partial length YSK1 (V14 to H295 residues) expressed in bacterial expression system assessed as residual binding level at 1 uM by Kinomescan method relative to control
[12] = molecular target: Mitogen-activated protein kinase kinase kinase 9 (Homo sapiens) (UniProt P80192); test: Binding affinity to wild-type human partial length MLK1 (V88 to W426 residues) expressed in bacterial expression system assessed as residual binding level at 1 uM by Kinomescan method relative to control
[13] = molecular target: Death-associated protein kinase 3 (Homo sapiens) (UniProt O43293); test: Binding affinity to wild-type human partial length DAPK3 (M1 to A277 residues) expressed in bacterial expression system assessed as residual binding level at 1 uM by Kinomescan method relative to control
[14] = molecular target: Bone morphogenetic protein receptor type-1B (Homo sapiens) (UniProt O00238); test: Binding affinity to wild-type human partial length BMPR1B (D178 to L502 residues) expressed in mammalian expression system assessed as residual binding level at 1 uM by Kinomescan method relative to control
[15] = molecular target: Proto-oncogene tyrosine-protein kinase Src (Homo sapiens) (UniProt P12931); test: Binding affinity to wild-type human partial length SRC (L240 to L536 residues) expressed in bacterial expression system assessed as residual binding level at 1 uM by Kinomescan method relative to control
[16] = molecular target: Serine/threonine-protein kinase RIO3 (Homo sapiens) (UniProt O14730); test: Binding affinity to wild-type human full length RIOK3 (M1 to E519 residues) expressed in bacterial expression system assessed as residual binding level at 1 uM by Kinomescan method relative to control
Summary of the method: (§1)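 Single-point kinome-wide KINOMEscan binding panel, test compound at 1 μM, run by the provider's standard protocol.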

[17] = molecular target: CYP2C19 (Homo sapiens, UniProt P33261); test: Residual activity of CYP2C19 in human liver microsomes at 10 uM using S-mephenytoin 4-hydroxylase as substrate preincubated for 5 mins followed by NADPH addition measured after 15 mins by LC/MS/MS analysis relative to control; conditions: probe S-mephenytoin (4-hydroxylation)
[18] = molecular target: Cyclin-dependent kinase 14 (Homo sapiens) (UniProt O94921); test: Binding affinity to wild-type human full length PFTK1 (M1 to H451 residues) expressed in bacterial expression system assessed as residual binding level at 1 uM by Kinomescan method relative to control; summary of the method: as §1
[19] = molecular target: Tyrosine-protein kinase receptor UFO (Homo sapiens) (UniProt P30530); test: Binding affinity to wild-type human partial length AXL (R497 to Y821 residues) expressed in bacterial expression system assessed as residual binding level at 1 uM by Kinomescan method relative to control
[20] = molecular target: Mitogen-activated protein kinase kinase kinase kinase 1 (Homo sapiens) (UniProt Q92918); test: Binding affinity to wild-type human full length HPK1 (M1 to R799 residues) expressed in bacterial expression system assessed as residual binding level at 1 uM by Kinomescan method relative to control
[21] = test system: Phosphatidylinositol 4,5-bisphosphate 3-kinase catalytic subunit alpha isoform (Homo sapiens), P42336 [C420R]; test: Binding affinity to human partial length PIK3CA C420R mutant (R108 to N1068 residues) expressed in mammalian expression system assessed as residual binding level at 1 uM by Kinomescan method relative to control
[22] = Drug uptake in mouse lung at 2 mg/kg, iv after 2 hrs; assay type: ADME, organism-based; conditions: read-out: Drug uptake
[23] = molecular target: Mitogen-activated protein kinase 10 (Homo sapiens) (UniProt P53779); test: Binding affinity to wild-type human partial length JNK3 (V28 to Q422 residues) expressed in mammalian expression system assessed as residual binding level at 1 uM by Kinomescan method relative to control
[24] = molecular target: Activin receptor type-1 (Homo sapiens) (UniProt Q04771); test: Binding affinity to wild-type human ACVR1 (C188 to C509 residues) expressed in bacterial expression system assessed as residual binding level at 1 uM by Kinomescan method relative to control
[25] = molecular target: Serine/threonine-protein kinase PLK3 (Homo sapiens) (UniProt Q9H4B4); test: Binding affinity to wild-type human partial length PLK3 (A42 to L334 residues) expressed in mammalian expression system assessed as residual binding level at 1 uM by Kinomescan method relative to control
[26] = molecular target: Ribosomal protein S6 kinase alpha-1 (Homo sapiens) (UniProt Q15418); test: Binding affinity to wild-type human partial length N-terminal RSK1 Kinase domain 1 (M1 to E388 residues) expressed in bacterial expression system assessed as residual binding level at 1 uM by Kinomescan method relative to control

Mitogen-activated protein kinase kinase kinase kinase 1 (Homo sapiens), sequence (Q92918 whole entry, looked up, the tested form may be a part, canonical isoform): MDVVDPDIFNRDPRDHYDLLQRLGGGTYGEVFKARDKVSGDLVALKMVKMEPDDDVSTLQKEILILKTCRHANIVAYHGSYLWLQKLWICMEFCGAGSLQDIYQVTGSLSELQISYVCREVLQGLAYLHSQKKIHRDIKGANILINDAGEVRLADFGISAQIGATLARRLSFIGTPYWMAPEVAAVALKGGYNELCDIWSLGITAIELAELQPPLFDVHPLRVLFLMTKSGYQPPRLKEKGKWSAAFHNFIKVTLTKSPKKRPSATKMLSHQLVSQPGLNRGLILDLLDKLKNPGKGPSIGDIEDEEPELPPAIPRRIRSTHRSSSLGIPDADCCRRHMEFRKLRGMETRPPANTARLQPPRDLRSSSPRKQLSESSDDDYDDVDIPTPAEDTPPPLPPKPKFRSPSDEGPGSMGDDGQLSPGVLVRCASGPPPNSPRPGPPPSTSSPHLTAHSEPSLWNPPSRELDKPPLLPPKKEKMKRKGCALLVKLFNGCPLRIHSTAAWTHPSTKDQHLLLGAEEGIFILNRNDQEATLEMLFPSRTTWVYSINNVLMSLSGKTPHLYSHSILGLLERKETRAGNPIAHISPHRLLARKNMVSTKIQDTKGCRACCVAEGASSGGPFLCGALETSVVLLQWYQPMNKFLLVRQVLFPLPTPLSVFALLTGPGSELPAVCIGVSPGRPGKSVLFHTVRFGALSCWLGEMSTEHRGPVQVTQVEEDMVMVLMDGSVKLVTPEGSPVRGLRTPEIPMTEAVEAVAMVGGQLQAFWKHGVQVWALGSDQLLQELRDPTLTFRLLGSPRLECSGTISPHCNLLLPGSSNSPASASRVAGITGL
Cyclin-dependent kinase 14 (Homo sapiens), sequence (O94921 whole entry, the tested form may be a part): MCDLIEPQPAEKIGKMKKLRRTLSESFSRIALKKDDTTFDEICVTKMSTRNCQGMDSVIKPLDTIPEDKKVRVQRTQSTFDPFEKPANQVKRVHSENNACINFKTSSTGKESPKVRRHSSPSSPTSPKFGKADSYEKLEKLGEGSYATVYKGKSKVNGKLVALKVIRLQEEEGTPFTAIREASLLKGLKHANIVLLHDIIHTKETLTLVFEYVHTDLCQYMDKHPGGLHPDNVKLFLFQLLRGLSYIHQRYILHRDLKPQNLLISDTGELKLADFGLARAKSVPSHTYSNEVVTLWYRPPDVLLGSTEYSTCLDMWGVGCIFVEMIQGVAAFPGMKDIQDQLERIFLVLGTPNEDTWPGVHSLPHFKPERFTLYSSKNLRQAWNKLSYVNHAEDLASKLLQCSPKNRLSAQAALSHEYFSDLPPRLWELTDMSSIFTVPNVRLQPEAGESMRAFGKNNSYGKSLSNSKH
Mitogen-activated protein kinase kinase kinase 9 (Homo sapiens), sequence (P80192 whole entry, looked up, the tested form may be a part): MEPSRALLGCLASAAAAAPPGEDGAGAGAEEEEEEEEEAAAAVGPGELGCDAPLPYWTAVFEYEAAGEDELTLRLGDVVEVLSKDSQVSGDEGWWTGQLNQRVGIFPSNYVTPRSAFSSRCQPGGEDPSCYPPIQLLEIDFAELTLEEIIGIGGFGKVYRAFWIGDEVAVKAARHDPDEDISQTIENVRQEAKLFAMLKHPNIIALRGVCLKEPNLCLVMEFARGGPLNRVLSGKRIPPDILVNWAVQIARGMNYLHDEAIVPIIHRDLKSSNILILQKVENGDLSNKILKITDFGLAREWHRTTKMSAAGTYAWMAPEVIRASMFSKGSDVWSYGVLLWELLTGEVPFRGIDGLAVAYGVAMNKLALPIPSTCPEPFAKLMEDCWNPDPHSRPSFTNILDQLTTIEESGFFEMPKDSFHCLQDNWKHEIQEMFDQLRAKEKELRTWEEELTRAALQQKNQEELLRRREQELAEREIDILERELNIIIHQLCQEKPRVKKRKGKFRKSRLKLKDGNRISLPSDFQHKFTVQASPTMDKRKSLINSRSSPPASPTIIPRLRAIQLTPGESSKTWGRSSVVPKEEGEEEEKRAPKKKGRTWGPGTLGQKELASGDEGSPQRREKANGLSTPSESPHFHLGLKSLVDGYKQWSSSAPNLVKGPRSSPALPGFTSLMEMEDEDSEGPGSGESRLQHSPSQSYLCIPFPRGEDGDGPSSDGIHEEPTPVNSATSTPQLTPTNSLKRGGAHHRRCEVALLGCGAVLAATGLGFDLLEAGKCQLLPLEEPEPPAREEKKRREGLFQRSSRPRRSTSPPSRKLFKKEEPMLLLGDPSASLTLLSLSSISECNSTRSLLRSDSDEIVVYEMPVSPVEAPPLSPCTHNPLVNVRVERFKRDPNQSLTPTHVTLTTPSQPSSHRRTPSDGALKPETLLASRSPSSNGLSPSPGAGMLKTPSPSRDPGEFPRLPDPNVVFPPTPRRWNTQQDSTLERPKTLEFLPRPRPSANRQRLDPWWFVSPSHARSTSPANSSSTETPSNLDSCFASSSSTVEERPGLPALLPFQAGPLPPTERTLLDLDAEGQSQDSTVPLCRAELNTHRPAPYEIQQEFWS
Activin receptor type-1 (Homo sapiens), sequence (Q04771 whole entry, the tested form may be a part): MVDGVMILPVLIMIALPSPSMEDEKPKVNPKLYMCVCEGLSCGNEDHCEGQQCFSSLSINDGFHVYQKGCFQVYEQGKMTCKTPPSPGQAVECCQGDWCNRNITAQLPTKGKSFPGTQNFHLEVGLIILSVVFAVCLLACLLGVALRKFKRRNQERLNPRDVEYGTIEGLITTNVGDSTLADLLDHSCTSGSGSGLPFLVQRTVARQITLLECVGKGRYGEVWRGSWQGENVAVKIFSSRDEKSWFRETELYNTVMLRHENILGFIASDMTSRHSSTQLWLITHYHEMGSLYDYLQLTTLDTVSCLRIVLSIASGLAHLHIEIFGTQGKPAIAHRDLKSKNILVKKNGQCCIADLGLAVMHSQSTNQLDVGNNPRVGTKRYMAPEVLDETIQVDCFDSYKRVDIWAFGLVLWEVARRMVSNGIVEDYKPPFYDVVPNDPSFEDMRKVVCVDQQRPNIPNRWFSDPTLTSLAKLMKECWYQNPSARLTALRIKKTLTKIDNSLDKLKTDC
Serine/threonine-protein kinase 25 (Homo sapiens), sequence (O00506 whole entry, looked up, the tested form may be a part): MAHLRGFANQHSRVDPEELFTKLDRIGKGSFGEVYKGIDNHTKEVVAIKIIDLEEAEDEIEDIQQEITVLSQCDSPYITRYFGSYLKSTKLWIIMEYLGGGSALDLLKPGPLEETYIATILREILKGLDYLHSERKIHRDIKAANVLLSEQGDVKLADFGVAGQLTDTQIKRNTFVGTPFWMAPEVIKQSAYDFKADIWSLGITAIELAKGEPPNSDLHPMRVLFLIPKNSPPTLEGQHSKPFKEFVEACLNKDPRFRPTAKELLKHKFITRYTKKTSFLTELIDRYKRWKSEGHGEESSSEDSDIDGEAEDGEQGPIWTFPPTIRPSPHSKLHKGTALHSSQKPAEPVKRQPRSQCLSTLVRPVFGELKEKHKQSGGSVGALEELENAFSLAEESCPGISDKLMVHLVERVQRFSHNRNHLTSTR
Mitogen-activated protein kinase 10 (Homo sapiens), sequence (P53779 whole entry, the tested form may be a part): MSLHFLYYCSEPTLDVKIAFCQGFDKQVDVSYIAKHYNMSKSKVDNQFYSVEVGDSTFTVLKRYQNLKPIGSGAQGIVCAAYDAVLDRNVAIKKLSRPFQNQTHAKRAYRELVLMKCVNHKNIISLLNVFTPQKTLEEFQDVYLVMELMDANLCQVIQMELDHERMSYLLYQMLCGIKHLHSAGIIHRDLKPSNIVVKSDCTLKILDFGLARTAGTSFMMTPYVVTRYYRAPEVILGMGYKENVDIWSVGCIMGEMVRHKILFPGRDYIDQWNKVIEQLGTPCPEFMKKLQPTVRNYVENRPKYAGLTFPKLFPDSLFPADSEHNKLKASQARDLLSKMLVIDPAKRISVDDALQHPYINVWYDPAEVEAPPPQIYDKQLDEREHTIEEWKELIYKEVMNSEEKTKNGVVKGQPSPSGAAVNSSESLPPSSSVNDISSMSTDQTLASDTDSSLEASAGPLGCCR
5'-AMP-activated protein kinase catalytic subunit alpha-2 (Homo sapiens), sequence (P54646 whole entry, looked up, the tested form may be a part): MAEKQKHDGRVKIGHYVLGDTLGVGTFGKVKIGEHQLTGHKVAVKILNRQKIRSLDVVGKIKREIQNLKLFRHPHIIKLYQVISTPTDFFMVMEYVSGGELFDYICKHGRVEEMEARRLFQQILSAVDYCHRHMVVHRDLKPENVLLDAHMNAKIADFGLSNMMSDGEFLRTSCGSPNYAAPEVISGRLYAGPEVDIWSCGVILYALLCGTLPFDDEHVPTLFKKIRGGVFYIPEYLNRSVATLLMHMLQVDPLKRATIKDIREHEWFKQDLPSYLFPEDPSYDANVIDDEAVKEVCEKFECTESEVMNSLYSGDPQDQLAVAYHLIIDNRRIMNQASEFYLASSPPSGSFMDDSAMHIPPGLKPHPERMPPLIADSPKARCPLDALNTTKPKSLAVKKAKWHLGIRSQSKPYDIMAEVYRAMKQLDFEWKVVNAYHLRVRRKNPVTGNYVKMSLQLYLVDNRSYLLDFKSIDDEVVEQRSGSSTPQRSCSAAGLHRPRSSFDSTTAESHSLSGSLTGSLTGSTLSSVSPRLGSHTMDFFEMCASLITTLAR
CYP2C19, sequence (P33261 whole entry, the tested form may be a part): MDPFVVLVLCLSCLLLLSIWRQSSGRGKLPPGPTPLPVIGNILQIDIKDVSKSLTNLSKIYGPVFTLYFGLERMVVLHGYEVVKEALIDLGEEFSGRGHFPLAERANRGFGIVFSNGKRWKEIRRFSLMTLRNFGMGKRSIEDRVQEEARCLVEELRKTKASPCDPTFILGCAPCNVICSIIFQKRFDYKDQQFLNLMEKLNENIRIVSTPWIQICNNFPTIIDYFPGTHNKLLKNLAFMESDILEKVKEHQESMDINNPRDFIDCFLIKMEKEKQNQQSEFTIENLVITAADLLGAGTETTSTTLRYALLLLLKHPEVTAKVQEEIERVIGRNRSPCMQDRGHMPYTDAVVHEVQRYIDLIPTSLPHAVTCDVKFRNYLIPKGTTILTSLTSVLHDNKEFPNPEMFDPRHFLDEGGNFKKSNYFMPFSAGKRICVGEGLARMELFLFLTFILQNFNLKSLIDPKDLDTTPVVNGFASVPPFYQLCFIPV

`C=CC(=O)Nc1cc(Nc2ncc(Cl)c(Nc3ccccc3S(=O)(=O)C(C)C)n2)c(OC)cc1N(C)CCN(C)C` gave an Activity [1] of 30%, an Activity [2] of 100% and an Activity [3] of 100%. For the same compound, the Activity [4] was 60%, the Activity [5] was 100% and the CL/F [6] was 6.87 L/h/kg. For the same compound, the Activity [7] was 43%, the Activity [8] was 23% and the Vd [9] was 2.66 L/kg. For the same compound, the EC50 [10] was 0.82 µM, the Activity [11] was 81% and the Activity [12] was 39%. For the same compound, the Activity [13] was 39%, the Activity [14] was 0% and the Activity [15] was 34%. It also gave an Activity [16] of 93%, an Activity at […], 10 µM [17] of 86% and an Activity [18] of 83%. It also gave an Activity [19] of 10%, an Activity [20] of 15% and an Activity [21] of 87%. The concentration at 2 h [22] was 2.36 µM, the Activity [23] was 82% and the Activity [24] was 9%. It also gave an Activity [25] of 60% and an Activity [26] of 4.3%.
